Results as given in ChEMBL document CHEMBL2331191, “Design and synthesis of novel 1,2,3-triazole-dithiocarbamate hybrids as potential anticancer agents” (Eur J Med Chem, 2013).
pIC50: −log10 of the molar value.

Tests used:
MGC-803 [1] = test: Cell cycle arrest in human MGC803 cells assessed as accumulation at G0/G1 phase at 0.25 umol/L after 24 hrs by propidium iodide staining-based flow cytometric analysis (reference value: 43.68%); assay type: functional
MGC-803 [2] = test: Cell cycle arrest in human MGC803 cells assessed as accumulation at G2/M phase at 1 umol/L after 12 hrs by propidium iodide staining-based flow cytometric analysis (reference value: 17.59%); assay type: functional
MGC-803 [3] = test: Cell cycle arrest in human MGC803 cells assessed as accumulation at G2/M phase at 0.5 umol/L after 12 hrs by propidium iodide staining-based flow cytometric analysis (reference value: 17.59%); assay type: functional
MGC-803 [4] = test: Cell cycle arrest in human MGC803 cells assessed as accumulation at G2/M phase at 0.25 umol/L after 12 hrs by propidium iodide staining-based flow cytometric analysis (reference value: 17.59%); assay type: functional
MGC-803 [5] = test: Cell cycle arrest in human MGC803 cells assessed as accumulation at S phase at 1 umol/L after 12 hrs by propidium iodide staining-based flow cytometric analysis (reference value: 41.43%); assay type: functional
MGC-803 [6] = test: Cell cycle arrest in human MGC803 cells assessed as accumulation at S phase at 0.5 umol/L after 12 hrs by propidium iodide staining-based flow cytometric analysis (reference value: 41.43%); assay type: functional
MGC-803 [7] = test: Cell cycle arrest in human MGC803 cells assessed as accumulation at S phase at 0.25 umol/L after 12 hrs by propidium iodide staining-based flow cytometric analysis (reference value: 41.43%); assay type: functional
MGC-803 [8] = test: Cell cycle arrest in human MGC803 cells assessed as accumulation at G0/G1 phase at 1 umol/L after 12 hrs by propidium iodide staining-based flow cytometric analysis (reference value: 39.17%); assay type: functional
MGC-803 [9] = test: Cell cycle arrest in human MGC803 cells assessed as accumulation at G0/G1 phase at 0.5 umol/L after 12 hrs by propidium iodide staining-based flow cytometric analysis (reference value: 39.17%); assay type: functional
MGC-803 [10] = test: Cell cycle arrest in human MGC803 cells assessed as accumulation at G0/G1 phase at 0.25 umol/L after 12 hrs by propidium iodide staining-based flow cytometric analysis (reference value: 39.17%); assay type: functional
MGC-803 [11] = test: Induction of apoptosis in human MGC803 cells after 12 hrs by annexin-V-FITC/propidium iodide staining-based flow cytometric analysis; assay type: functional, cell-based
Summary of the method: (§1)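 MGC-803 cells were plated at 5.0×10^4 cells/mL, held 12 h at 37 °C, then given complete medium (blank) or compound at 0, 0.25, 0.5 or 1.0 µmol/L for 12 h. Quadrants: live (annexin−/PI−), early apoptotic (annexin+/PI−), late apoptotic (annexin+/PI+), damaged (annexin−/PI+).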

MGC-803 [12] = test: Induction of apoptosis in human MGC803 cells assessed as live cells at 1 umol/L after 12 hrs by annexin-V-FITC/propidium iodide staining-based flow cytometric analysis (reference value: 88.9%); assay type: functional; summary of the method: as §1
MGC-803 [13] = test: Induction of apoptosis in human MGC803 cells assessed as live cells at 0.5 umol/L after 12 hrs by annexin-V-FITC/propidium iodide staining-based flow cytometric analysis (reference value: 88.9%); assay type: functional; summary of the method: as §1
MGC-803 [14] = test: Induction of apoptosis in human MGC803 cells assessed as live cells at 0.25 umol/L after 12 hrs by annexin-V-FITC/propidium iodide staining-based flow cytometric analysis (reference value: 88.9%); assay type: functional; summary of the method: as §1
MGC-803 [15] = test: Induction of apoptosis in human MGC803 cells assessed as damaged cells at 1 umol/L after 12 hrs by annexin-V-FITC/propidium iodide staining-based flow cytometric analysis (reference value: 1.9%); assay type: functional; summary of the method: as §1
MGC-803 [16] = test: Induction of apoptosis in human MGC803 cells assessed as damaged cells at 0.5 umol/L after 12 hrs by annexin-V-FITC/propidium iodide staining-based flow cytometric analysis (reference value: 1.9%); assay type: functional; summary of the method: as §1
MGC-803 [17] = test: Induction of apoptosis in human MGC803 cells assessed as damaged cells at 0.25 umol/L after 12 hrs by annexin-V-FITC/propidium iodide staining-based flow cytometric analysis (reference value: 1.9%); assay type: functional; summary of the method: as §1
MGC-803 [18] = test: Induction of apoptosis in human MGC803 cells assessed as early apoptotic cells at 1 umol/L after 12 hrs by annexin-V-FITC/propidium iodide staining-based flow cytometric analysis (reference value: 3.7%); assay type: functional; summary of the method: as §1
MGC-803 [19] = test: Induction of apoptosis in human MGC803 cells assessed as early apoptotic cells at 0.5 umol/L after 12 hrs by annexin-V-FITC/propidium iodide staining-based flow cytometric analysis (reference value: 3.7%); assay type: functional; summary of the method: as §1
MGC-803 [20] = test: Induction of apoptosis in human MGC803 cells assessed as early apoptotic cells at 0.25 umol/L after 12 hrs by annexin-V-FITC/propidium iodide staining-based flow cytometric analysis (reference value: 3.7%); assay type: functional; summary of the method: as §1
MGC-803 [21] = test: Induction of apoptosis in human MGC803 cells assessed as late apoptotic cells at 1 umol/L after 12 hrs by annexin-V-FITC/propidium iodide staining-based flow cytometric analysis (reference value: 5.5%); assay type: functional; summary of the method: as §1
MGC-803 [22] = test: Induction of apoptosis in human MGC803 cells assessed as late apoptotic cells at 0.5 umol/L after 12 hrs by annexin-V-FITC/propidium iodide staining-based flow cytometric analysis (reference value: 5.5%); assay type: functional; summary of the method: as §1
MGC-803 [23] = test: Induction of apoptosis in human MGC803 cells assessed as late apoptotic cells at 0.25 umol/L after 12 hrs by annexin-V-FITC/propidium iodide staining-based flow cytometric analysis (reference value: 5.5%); assay type: functional; summary of the method: as §1
MGC-803 [24] = test: Ratio of 5-fluorouracil IC50 to compound IC50 for growth inhibition of human MGC803 cells; assay type: functional
Summary of the method: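 The IC50 ratio uses MGC-803 values from the 72 h MTT assay: cells seeded at 5×10^3 per well, compound exposure 72 h, MTT 4 h at 37 °C, A570 read after DMSO solubilization. Triplicate wells, three experiments. IC50 values were taken from dose–response curves, with 5-fluorouracil as the reference.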

[25] = Cytotoxicity against human EC109 cells assessed as growth inhibition after 72 hrs by MTT assay; assay type: functional, cell-based; details: ECa-109, 72 h
Summary of the method: (§2)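 Exponentially growing cells were seeded at 5×10^3 per well and held 24 h at 37 °C. Medium was then replaced with fresh medium containing a range of concentrations, and cells were exposed for 72 h. MTT (5 mg/mL) was added for 4 h at 37 °C, formazan was dissolved in DMSO and A570 was read. Triplicate wells per concentration, three experiments. IC50 was taken from dose–response curves of inhibition ratio.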

PC-3 = test: Cytotoxicity against human PC3 cells assessed as growth inhibition after 72 hrs by MTT assay; assay type: functional, cell-based; details: PC-3, 72 h; summary of the method: as §2
MCF7 = test: Cytotoxicity against human MCF7 cells assessed as growth inhibition after 72 hrs by MTT assay; assay type: functional, cell-based; details: MCF7, 72 h; summary of the method: as §2
MGC-803 [26] = test: Cytotoxicity against human MGC803 cells assessed as growth inhibition after 72 hrs by MTT assay; assay type: functional, cell-based; details: MGC-803, 72 h; summary of the method: as §2
MGC-803 [27] = test: Cell cycle arrest in human MGC803 cells assessed as accumulation at G2/M phase at 0.25 to 1 umol/L by propidium iodide staining-based flow cytometric analysis; assay type: functional; details: TDE = time-dependent effect
MGC-803 [28] = test: Cell cycle arrest in human MGC803 cells assessed as accumulation at G2/M phase after 12 to 24 hrs by propidium iodide staining-based flow cytometric analysis; assay type: functional
MGC-803 [29] = test: Cell cycle arrest in human MGC803 cells assessed as accumulation at G2/M phase at 1 umol/L after 24 hrs by propidium iodide staining-based flow cytometric analysis (reference value: 15.12%); assay type: functional
MGC-803 [30] = test: Cell cycle arrest in human MGC803 cells assessed as accumulation at G2/M phase at 0.5 umol/L after 24 hrs by propidium iodide staining-based flow cytometric analysis (reference value: 15.12%); assay type: functional
MGC-803 [31] = test: Cell cycle arrest in human MGC803 cells assessed as accumulation at G2/M phase at 0.25 umol/L after 24 hrs by propidium iodide staining-based flow cytometric analysis (reference value: 15.12%); assay type: functional
MGC-803 [32] = test: Cell cycle arrest in human MGC803 cells assessed as accumulation at S phase at 1 umol/L after 24 hrs by propidium iodide staining-based flow cytometric analysis (reference value: 39.56%); assay type: functional
MGC-803 [33] = test: Cell cycle arrest in human MGC803 cells assessed as accumulation at S phase at 0.5 umol/L after 24 hrs by propidium iodide staining-based flow cytometric analysis (reference value: 39.56%); assay type: functional
MGC-803 [34] = test: Cell cycle arrest in human MGC803 cells assessed as accumulation at S phase at 0.25 umol/L after 24 hrs by propidium iodide staining-based flow cytometric analysis (reference value: 39.56%); assay type: functional
MGC-803 [35] = test: Cell cycle arrest in human MGC803 cells assessed as accumulation at G0/G1 phase at 1 umol/L after 24 hrs by propidium iodide staining-based flow cytometric analysis (reference value: 43.68%); assay type: functional
MGC-803 [36] = test: Cell cycle arrest in human MGC803 cells assessed as accumulation at G0/G1 phase at 0.5 umol/L after 24 hrs by propidium iodide staining-based flow cytometric analysis (reference value: 43.68%); assay type: functional

SMILES: CC(C)(C)OC(=O)N1CCN(C(=S)SCc2cn(Cc3ccccc3Cl)nn2)CC1
- Activity (MGC-803 [1]): 27.21%
- Activity (MGC-803 [2]): 64.1%
- Activity (MGC-803 [3]): 34.29%
- Activity (MGC-803 [4]): 22.2%
- Activity (MGC-803 [5]): 30.36%
- Activity (MGC-803 [6]): 36.01%
- Activity (MGC-803 [7]): 39.06%
- Activity (MGC-803 [8]): 11.95%
- Activity (MGC-803 [9]): 30.04%
- Activity (MGC-803 [10]): 38.7%
- Activity (MGC-803 [11]): Dose-dependent effect
- Activity (MGC-803 [12]): 54.6%
- Activity (MGC-803 [13]): 74.1%
- Activity (MGC-803 [14]): 84.8%
- Activity (MGC-803 [15]): 2.3%
- Activity (MGC-803 [16]): 2.9%
- Activity (MGC-803 [17]): 1.9%
- Activity (MGC-803 [18]): 35.1%
- Activity (MGC-803 [19]): 14.6%
- Activity (MGC-803 [20]): 7.7%
- Activity (MGC-803 [21]): 8.1%
- Activity (MGC-803 [22]): 8.4%
- Activity (MGC-803 [23]): 5.5%
- Ratio IC50 (MGC-803 [24]): 14
- pIC50 [25]: 4.92
- pIC50 (PC-3): 4.90
- pIC50 (MCF7): 5.22
- pIC50 (MGC-803 [26]): 6.31
- Activity (MGC-803 [27]): tde
- Activity (MGC-803 [28]): Dose-dependent effect
- Activity (MGC-803 [29]): 80.05%
- Activity (MGC-803 [30]): 68.1%
- Activity (MGC-803 [31]): 38.75%
- Activity (MGC-803 [32]): 10.67%
- Activity (MGC-803 [33]): 14.81%
- Activity (MGC-803 [34]): 34.35%
- Activity (MGC-803 [35]): 1.62%
- Activity (MGC-803 [36]): 9.13%
